Consider nine compounds from ChEMBL document CHEMBL4665656, “Toxicity, bioactivity, release of HS in vivo and pharmaco-kinetics of HS-donors with thiophosphamide structure” (Eur J Med Chem, 2019).

Test [1] is described as follows: Induction of H2S generation assessed as Cmax Induction of H2S generation assessed as Cmax at 150 uM incubated at 37 degC and pH 7.4 by fluorescence spectrophotometry. It is filed as functional. In a few lines:
(§1)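 Donor at 150 µM final, mixed with 200 µM sulfonyl-azide fluorescent probe in buffer/acetonitrile (1:9) at set pH. Cuvette held in a water bath at 22 °C or 37 °C, with fluorescence read three times at intervals. H2S was quantified from a Na2S standard curve (0–200 µM, probe 200 µM).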

Test [2] in a line: Induction of H2S generation assessed as Cmax Induction of H2S generation assessed as Cmax at 150 uM incubated at 37 degC and pH 8 by fluorescence spectrophotometry. It is filed as functional. The essentials:
as §1

A short description of test [3]: Induction of H2S generation assessed as Cmax at 150 uM incubated at 37 degC and pH 5 by fluorescence spectrophotometry. It is filed as functional. The essentials: as §1
Test [4] in a line: Induction of H2S generation assessed as Cmax at 150 uM incubated at 37 degC and pH 1.2 by fluorescence spectrophotometry. It is filed as functional. In a few lines: as §1
Test [5] is described as follows: Induction of H2S generation assessed as Cmax at 150 uM incubated at 22 degC and pH 7.4 by fluorescence spectrophotometry. It is filed as functional. In a few lines:
as §1

Test [6] in a line: Induction of H2S generation assessed as Cmax at 150 uM incubated at 22 degC and pH 8 by fluorescence spectrophotometry. It is filed as functional. The essentials: as §1
A short description of test [7]: Induction of H2S generation assessed as Cmax at 150 uM incubated at 22 degC and pH 5 by fluorescence spectrophotometry. It is filed as functional. The essentials:
as §1

Test [8] in a line: Induction of H2S generation assessed as Cmax at 150 uM incubated at 22 degC and pH 1.2 by fluorescence spectrophotometry. It is filed as functional. In a few lines: as §1
Test [9] relates to HeLa. In words: Cytotoxicity in human HeLa cells assessed as growth inhibition incubated for 24 hrs by MTT assay. It is filed as functional, cell-based. In a few lines: (§2)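 Cells were grown in RPMI 1640 with 10% FBS at 37 °C and 10% CO2, seeded at 6×10^3 cells/well. Exposure was 24 h, with viability by MTT, in triplicate cultures. IC50 was reported as mean ± SD.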
The test system of test [10] is A549. In words: Cytotoxicity in human A549 cells assessed as growth inhibition incubated for 24 hrs by MTT assay. It is filed as functional, cell-based. To be noted: A549, 24 h. The essentials: as §2
Test [11] has as its system HepG2. The test can be described thus: Cytotoxicity in human HePG2 cells assessed as growth inhibition incubated for 24 hrs by MTT assay. It is filed as functional, cell-based. Particulars: HepG2, 24 h. In a few lines: as §2
In test [12] the test system is MCF7. The test can be described thus: Cytotoxicity in human MCF-7 cells assessed as growth inhibition incubated for 24 hrs by MTT assay. It is filed as functional, cell-based. Particulars: MCF7, 24 h. In a few lines:
as §2

Test [13] has as its system HT-29. The test can be described thus: Cytotoxicity in human HT-29 cells assessed as growth inhibition incubated for 24 hrs by MTT assay. Particulars: HT-29, 24 h. It is filed as functional, cell-based. The essentials:
as §2

Test [14] relates to WI-38. In words: Cytotoxicity in human W138 cells assessed as growth inhibition incubated for 24 hrs by MTT assay. It is filed as cell-based. Particulars: WI-38, 24 h. The essentials: as §2
The nature of test [15]: Induction of H2S generation assessed as half life at 150 uM incubated at 22 degC and pH 1.2 by fluorescence spectrophotometry. It is filed as functional. In a few lines: as §1
Test [16] in a line: Induction of H2S generation assessed as half life at 150 uM incubated at 22 degC and pH 5 by fluorescence spectrophotometry. It is filed as functional. In a few lines: as §1
The nature of test [17]: Induction of H2S generation assessed as half life at 150 uM incubated at 22 degC and pH 7.4 by fluorescence spectrophotometry. It is filed as functional. The essentials:
as §1

Test [18] in a line: Induction of H2S generation assessed as half life at 150 uM incubated at 22 degC and pH 8 by fluorescence spectrophotometry. It is filed as functional. The essentials: as §1
Test [19] in a line: Induction of H2S generation assessed as half life at 150 uM incubated at 37 degC and pH 1.2 by fluorescence spectrophotometry. It is filed as functional. The essentials: as §1
Test [20] in a line: Induction of H2S generation assessed as half life at 150 uM incubated at 37 degC and pH 5 by fluorescence spectrophotometry. It is filed as functional. The essentials: as §1
Test [21] in a line: Induction of H2S generation assessed as half life at 150 uM incubated at 37 degC and pH 7.4 by fluorescence spectrophotometry. It is filed as functional. In a few lines:
as §1

The nature of test [22]: Induction of H2S generation assessed as half life at 150 uM incubated at 37 degC and pH 8 by fluorescence spectrophotometry. It is filed as functional. The essentials:
as §1

With `CC(C)C[C@H](NP(O)(=S)c1ccccc1)C(=O)O` (stereo not given in full), the Cmax in test [1] was found to be 118 µM; in test [2], 116 µM; in test [3], 118 µM; in test [4], 119 µM; in test [5], 112 µM; in [6], 111 µM. The Cmax stood at 112 µM in test [7] and 113 µM in [8]. Also, the IC50 in [9] stood at 835 µM; in [10], 273 µM; in [11], 415 µM; in test [12], 643 µM; in [13], 756 µM; in test [14] it was 438 µM. The T1/2 in [15] worked out at 2.65 min; in [16], 3.25 min; in test [17] it was 3.72 min; in test [18] it was 4.44 min; in [19], 2.04 min; in [20] it was 2.75 min. The T1/2 in test [21] was 2.83 min; in [22] it was 3.59 min.

Consider `O=C(O)[C@@H]1CCCN1P(O)(=S)c1ccccc1` (stereo not given in full), for which the Cmax was 4.2 µM in [1]; 4.3 µM in test [2]; 4.2 µM in [3]; 4.2 µM in [4]; 4 µM in [5]; 4.1 µM in [6]. Further, the Cmax was found to be 4.2 µM in [7] and 4 µM in [8]. The IC50 in test [9] was 839 µM; in test [10] it was 519 µM; in test [11] it was 816 µM; in [12], 874 µM; in test [13] it was 932 µM; in test [14] it was 872 µM. Also, the T1/2 in test [15] was found to be 10.9 min; in [16], 10.6 min; in test [17], 9.27 min; in test [18], 10.8 min; in [19], 10.4 min; in test [20] it was 9.15 min. Further, the figures for the T1/2 in test [21] and in test [22] were 9.92 min and 9.83 min, respectively.

For `S=P1(c2ccccc2)NCCO1` (stereo not given), the Cmax in test [1] was found to be 31.1 µM; in test [2] it was 35.4 µM; in test [3] it was 37 µM; in test [4] it was 35.6 µM; in test [5] it was 29.9 µM; in [6], 29.7 µM. Further, the Cmax in test [7] stood at 29.9 µM; in test [8], 30 µM. Also, the IC50 in test [9] amounted to 930 µM; in test [10], 622 µM; in [11], 775 µM; in test [12], 798 µM; in test [13] it was 539 µM; in test [14], 759 µM. Moreover, the T1/2 stood at 33.8 min in test [15]; 32.7 min in test [16]; 31.9 min in test [17]; 31.3 min in test [18]; 31.9 min in [19]; 32.6 min in [20]. Moreover, the T1/2 worked out at 32.2 min in test [21] and 33.6 min in test [22].

For `S=P1(c2ccccc2)OCCO1`, the Cmax in test [1] was found to be 29.1 µM; in [2], 35.7 µM; in test [3], 35.7 µM; in test [4] it was 35.7 µM; in test [5] it was 27.7 µM; in test [6] it was 27.5 µM. The Cmax in test [7] turned out to be 27.9 µM; in test [8], 28.4 µM. For the same compound, the half-inhibitory concentration (IC50) in test [9] was 679 µM; in test [10], 679 µM; in test [11] it was 804 µM; in test [12], 748 µM; in test [13] it was 882 µM; in test [14], 381 µM. Besides, the T1/2 was determined as 25.4 min in [15]; 25.1 min in [16]; 26.6 min in [17]; 26.5 min in [18]; 25.8 min in test [19]; 27.9 min in test [20]. Moreover, the T1/2 is 25.9 min in test [21] and 25 min in [22].

With `S=P1(c2ccccc2)OCCCO1`, the Cmax stood at 27.2 µM in [1]; 35.7 µM in test [2]; 37.4 µM in test [3]; 38.4 µM in [4]; 24.4 µM in test [5]; 25.7 µM in [6]. Moreover, the Cmax is 25.7 µM in test [7] and 24.8 µM in test [8]. Besides, the IC50 in test [9] worked out at 1280 µM; in test [10], 569 µM; in test [11], 612 µM; in [12], 853 µM; in test [13], 991 µM; in test [14] it was 653 µM. Further, the T1/2 in test [15] worked out at 33.5 min; in test [16] it was 35.8 min; in test [17] it was 34.6 min; in test [18], 33 min; in test [19] it was 34.2 min; in test [20], 34.7 min. Also, the values for the T1/2 in test [21] and in test [22] were 33 min and 35.8 min, respectively.

On to `CC[C@H](C)[C@H](NP(O)(=S)c1ccccc1)C(=O)O` (stereo not given in full), for which the Cmax in [1] was determined as 123 µM; in test [2] it was 122 µM; in test [3], 123 µM; in test [4] it was 123 µM; in test [5], 117 µM; in [6], 117 µM. The Cmax in test [7] came out at 117 µM; in test [8] it was 119 µM. The IC50 in test [9] amounted to 972 µM; in [10] it was 236 µM; in test [11] it was 604 µM; in test [12] it was 601 µM; in test [13], 782 µM; in [14], 658 µM. Besides, the T1/2 in test [15] was found to be 2.04 min; in test [16], 2.87 min; in [17], 3.65 min; in [18], 4.04 min; in [19], 1.53 min; in test [20], 2.72 min. For the same compound, the T1/2 is 2.91 min in test [21] and 4.17 min in test [22].

As for `S=P1(c2ccccc2)NCCCN1`, the Cmax in test [2] came to 35.7 µM; in test [3] it was 35.5 µM; in [4], 35.7 µM; in test [5], 27.2 µM; in [6], 27.1 µM; in test [7] it was 27.2 µM. Moreover, the Cmax in test [8] turned out to be 27 µM. The IC50 in [9] was 793 µM; in test [10] it was 876 µM; in test [11], 801 µM; in [12], 850 µM; in [13], 600 µM; in test [14], 381 µM. Besides, the T1/2 in test [15] is 29.2 min; in [16] it was 29.8 min; in [17] it was 27.5 min; in test [18] it was 29 min; in test [19] it was 27.8 min; in [20], 29.6 min. Also, the T1/2 in [21] amounted to 27.1 min; in test [22], 28.4 min.

Turning to `S=P1(c2ccccc2)OCC2CCCN21` (stereo not given), the Cmax in test [1] came out at 28.2 µM; in test [2], 33.7 µM; in test [3], 36.8 µM; in [4], 36.2 µM; in test [5], 26.9 µM; in test [6] it was 27.1 µM. For the same compound, the Cmax in test [7] and in test [8] was 27.1 µM throughout. The IC50 in test [9] came out at 984 µM; in test [11], 531 µM; in [12], 920 µM; in test [13], 636 µM; in test [14] it was 503 µM. In addition, the T1/2 in test [15] worked out at 29.9 min; in test [16] it was 28.2 min; in test [17] it was 27.3 min; in test [18], 29.2 min; in test [19], 27.8 min; in test [20] it was 28.6 min. Besides, the figures for the T1/2 in test [21] and in test [22] were 28.9 min and 27.5 min, respectively.

For the compound `O=c1[nH]cc(F)c(=O)[nH]1` [FLUOROURACIL], the IC50 worked out at 120 µM in test [9]; 104 µM in test [10]; 112 µM in [11]; 136 µM in test [12]; 146 µM in test [13]; 202 µM in test [14].
